Test results reported in the array DNA melting data of Ke et al. (doi:10.1101/2024.01.08.574731).

Tests used:
[1] = melting temperature; fluorescence melt of hairpins on a sequencing array, two-state fit, raised by 9.35 °C to match UV melts; conditions: sodium 0.088 M
Outline: (§1)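 Melting temperature and folding enthalpy were obtained by bootstrapped two-state fitting. Fits used Cy3 fluorescence of library hairpins with annealed Cy3 and quencher oligos on a sequenced MiSeq flow cell, imaged in 50 mM Na-HEPES pH 8.0, 25 mM NaCl in 2.5 °C steps up to 60 °C and normalised to pre-quench Cy3 and control constructs. Four replicates were combined by inverse-variance weighting, and fitted temperatures were raised by 9.35 °C to match UV melts.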

[2] = folding enthalpy; higher = less favourable; fluorescence melt of hairpins on a sequencing array, two-state fit; conditions: sodium 0.088 M
Outline: as §1

GAGAGAGGAAACCCTCTC (((((.(....).)))))
Tm [1]: 42.5 °C | folding enthalpy [2]: -20.2 kcal/mol

GAGAGAGGAAACTCTCCC (.(((((....))))).)
Tm [1]: 37 °C | folding enthalpy [2]: -17 kcal/mol

GAGAGCGAAAGCTAACTC ((((((....)))..)))
Tm [1]: 33 °C | folding enthalpy [2]: -12.7 kcal/mol

GAGAGCGAAAGCTCACTC ((((((....)))..)))
Tm [1]: 55.5 °C | folding enthalpy [2]: -12 kcal/mol

GAGAGCGAAAGCTCGCTC ((((((....)))..)))
Tm [1]: 66.9 °C | folding enthalpy [2]: -13 kcal/mol

GAGAGCGAAAGCTGACTC ((((((....)))..)))
Tm [1]: 32.3 °C | folding enthalpy [2]: -13.3 kcal/mol

GAGAGCGAAAGCTGCCTC ((((((....)))..)))
Tm [1]: 27.4 °C | folding enthalpy [2]: -11.1 kcal/mol

GAGAGCGAAAGCTGGCTC ((((((....)))..)))
Tm [1]: 37.2 °C | folding enthalpy [2]: -13.5 kcal/mol

GAGAGCGAAAGCTTCTC ((((((....))).)))
Tm [1]: 48 °C | folding enthalpy [2]: -21.9 kcal/mol

GAGAGCGCGAAAGCGCTC (((..(((....))))))
Tm [1]: 63.2 °C | folding enthalpy [2]: -6.4 kcal/mol

GAGAGGCCGAAAGGCCTC (((..(((....))))))
Tm [1]: 65.9 °C | folding enthalpy [2]: -7.49 kcal/mol

GAGAGGCGAAAGCCCCTC (((.(((....))).)))
Tm [1]: 51.7 °C | folding enthalpy [2]: -17.3 kcal/mol

GAGAGGGAAACCTCTC ((((((....))))))
Tm [1]: 55.3 °C | folding enthalpy [2]: -36.2 kcal/mol

GAGAGTACGAAAGTACTC (((..(((....))))))
Tm [1]: 55.2 °C | folding enthalpy [2]: -11.7 kcal/mol

GAGAGTGGAAACACTCCC (.(((((....))))).)
Tm [1]: 38.1 °C | folding enthalpy [2]: -13.7 kcal/mol

GAGATAGAAATATCTC ((((((....))))))
Tm [1]: 39 °C | folding enthalpy [2]: -26.9 kcal/mol

GAGATAGCGAAAGCTCTC (((..(((....))))))
Tm [1]: 40 °C | folding enthalpy [2]: -15.9 kcal/mol

GAGATAGGAAACTATCCC (.(((((....))))).)
Tm [1]: 30.1 °C | folding enthalpy [2]: -16.4 kcal/mol

GAGATCCCGAAAGGGCTC (((..(((....))))))
Tm [1]: 34.9 °C | folding enthalpy [2]: -12 kcal/mol

GAGATCCGAAAGGAGCTC (((.(((....))).)))
Tm [1]: 60.8 °C | folding enthalpy [2]: -44.9 kcal/mol

GAGATCGGAAACGATCTC (((((((....)))))))
Tm [1]: 66.8 °C | folding enthalpy [2]: -43 kcal/mol

GAGATGCGAAAGCAGCTC (((.(((....))).)))
Tm [1]: 69.1 °C | folding enthalpy [2]: -34.6 kcal/mol

GAGATGGCGAAAGCCCTC (((..(((....))))))
Tm [1]: 32.8 °C | folding enthalpy [2]: -10.3 kcal/mol

GAGATTGGAAACGATCTC (((((.(....).)))))
Tm [1]: 44.2 °C | folding enthalpy [2]: -36.1 kcal/mol

GAGCAACGAAAGTTCCTC (((.(((....))).)))
Tm [1]: 32.3 °C | folding enthalpy [2]: -13.6 kcal/mol

GAGCAACGAAAGTTTCTC (((.(((....))).)))
Tm [1]: 37 °C | folding enthalpy [2]: -26.3 kcal/mol

GAGCACACGAAAGTGCTC (((..(((....))))))
Tm [1]: 57.8 °C | folding enthalpy [2]: -33.4 kcal/mol

GAGCACCGAAAGGTCCTC (((.(((....))).)))
Tm [1]: 40.8 °C | folding enthalpy [2]: -22.2 kcal/mol

GAGCACCGAAAGGTCTC (((.(((....))))))
Tm [1]: 47.6 °C | folding enthalpy [2]: -24.1 kcal/mol

GAGCACGAAAGTGAGCTC ((((((....)))..)))
Tm [1]: 49.6 °C | folding enthalpy [2]: -25.4 kcal/mol

GAGCACGAAAGTGTACTC ((((((....)))..)))
Tm [1]: 37.5 °C | folding enthalpy [2]: -15.4 kcal/mol

GAGCACGAAAGTGTGCTC ((((((....)))..)))
Tm [1]: 58.6 °C | folding enthalpy [2]: -31.2 kcal/mol

GAGCACGGAAACGTACTC (((.(((....))).)))
Tm [1]: 45.4 °C | folding enthalpy [2]: -32.9 kcal/mol

GAGCAGCGAAAGCTCCTC (((.(((....))).)))
Tm [1]: 37.5 °C | folding enthalpy [2]: -15.2 kcal/mol

GAGCAGCGAAAGCTCTC (((.(((....))))))
Tm [1]: 47.4 °C | folding enthalpy [2]: -17.6 kcal/mol

GAGCATGAAAATGCTC ((((((....))))))
Tm [1]: 63.2 °C | folding enthalpy [2]: -33 kcal/mol

GAGCATGCGAAAGCACTC (((..(((....))))))
Tm [1]: 27 °C | folding enthalpy [2]: -8.93 kcal/mol

GAGCCACCGAAAGGTCTC (((..(((....))))))
Tm [1]: 29.7 °C | folding enthalpy [2]: -12.2 kcal/mol

GAGCCAGGAAACTGACTC (((.(((....))).)))
Tm [1]: 44 °C | folding enthalpy [2]: -36.8 kcal/mol

GAGCCCGAAAGGGCCTC ((((((....))).)))
Tm [1]: 58.9 °C | folding enthalpy [2]: -8.72 kcal/mol

GAGCCCGAAAGGGTTCTC ((((((....)))..)))
Tm [1]: 66.9 °C | folding enthalpy [2]: -19.9 kcal/mol

GAGCCCGGAAACAGGCCC (.(((.(....).))).)
Tm [1]: 27.1 °C | folding enthalpy [2]: -8.46 kcal/mol

GAGCCCGGAAACGGACTC (((.(((....))).)))
Tm [1]: 52.4 °C | folding enthalpy [2]: -33.1 kcal/mol

GAGCCGCCGAAAGGCCTC (((..(((....))))))
Tm [1]: 33.1 °C | folding enthalpy [2]: -8.95 kcal/mol

GAGCCGCGAAAGCGCCTC (((.(((....))).)))
Tm [1]: 46.4 °C | folding enthalpy [2]: -16 kcal/mol

GAGCCGCGAAAGCGCTC (((.(((....))))))
Tm [1]: 58.9 °C | folding enthalpy [2]: -16.7 kcal/mol

GAGCCGCGAAAGCGTCTC (((.(((....))).)))
Tm [1]: 54.3 °C | folding enthalpy [2]: -22.4 kcal/mol

GAGCCGGGAAACCAGCTC ((((.((....)).))))
Tm [1]: 48 °C | folding enthalpy [2]: -37.8 kcal/mol

GAGCCTGGAAACAAGCTC ((((.((....)).))))
Tm [1]: 38.6 °C | folding enthalpy [2]: -29.8 kcal/mol

GAGCCTGGAAACAGGCCC (.(((((....))))).)
Tm [1]: 47.8 °C | folding enthalpy [2]: -10.9 kcal/mol

GAGCGACGAAAGTCTCTC (((.(((....))).)))
Tm [1]: 46 °C | folding enthalpy [2]: -29.5 kcal/mol

GAGCGAGGAAACCCGCTC (((((.(....).)))))
Tm [1]: 54.7 °C | folding enthalpy [2]: -32.5 kcal/mol

GAGCGCCCGAAAGGGCTC (((..(((....))))))
Tm [1]: 29.4 °C | folding enthalpy [2]: -6.69 kcal/mol

GAGCGCCGAAAGGCACTC (((.(((....))).)))
Tm [1]: 56.4 °C | folding enthalpy [2]: -20.2 kcal/mol

GAGCGCCGAAAGGCCTC (((.(((....))))))
Tm [1]: 59.8 °C | folding enthalpy [2]: -14.6 kcal/mol

GAGCGCGAAAGCGAGCTC ((((((....)))..)))
Tm [1]: 58.3 °C | folding enthalpy [2]: -20.9 kcal/mol

GAGCGCGAAAGCGGACTC ((((((....)))..)))
Tm [1]: 52.3 °C | folding enthalpy [2]: -13.7 kcal/mol

GAGCGCGAAAGCGGCTC ((((((....))).)))
Tm [1]: 67.8 °C | folding enthalpy [2]: -20.6 kcal/mol

GAGCGCGAAAGCGTCCTC ((((((....)))..)))
Tm [1]: 42.2 °C | folding enthalpy [2]: -10 kcal/mol

GAGCGCGAAAGCGTTCTC ((((((....)))..)))
Tm [1]: 66.8 °C | folding enthalpy [2]: -18.1 kcal/mol

GAGCGCGGAAACGCACTC (((.(((....))).)))
Tm [1]: 59 °C | folding enthalpy [2]: -24.2 kcal/mol

GAGCGCGGAAACGTGCTC ((((.((....)).))))
Tm [1]: 65.6 °C | folding enthalpy [2]: -32.3 kcal/mol

GAGCGGCGAAAGCCTCTC (((.(((....))).)))
Tm [1]: 51.7 °C | folding enthalpy [2]: -20.5 kcal/mol

GAGCGGGGAAACTCGCTC (((((.(....).)))))
Tm [1]: 60.4 °C | folding enthalpy [2]: -38.3 kcal/mol

GAGCTACGAAAGTAACTC (((.(((....))).)))
Tm [1]: 42.3 °C | folding enthalpy [2]: -25.5 kcal/mol

GAGCTAGGAAACCAGCTC (((((.(....).)))))
Tm [1]: 46.3 °C | folding enthalpy [2]: -39.1 kcal/mol

GAGCTCCCGAAAGGGCTC (((..(((....))))))
Tm [1]: 44.4 °C | folding enthalpy [2]: -17.7 kcal/mol

GAGCTGCGAAAGCACCTC (((.(((....))).)))
Tm [1]: 39.7 °C | folding enthalpy [2]: -17 kcal/mol
